Converted amounts (≈) assume the structure as drawn. Some results are limits rather than exact numbers.

In series [1] the test system is Mycobacterium tuberculosis. Put plainly: Antimycobacterial activity against Mycobacterium tuberculosis H37Rv ATCC 27294 after 7 days by MABA method. Type of series: functional. Conditions: H37Rv ATCC 27294, 168 h. In short, it runs like this: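 Two-fold serial dilutions in Middlebrook 7H9GC medium, final 50 to 0.78 µg/mL (DMSO stocks), inoculum 2 × 10^5 CFU/mL. Incubated at 37 °C for 7 days, then 10% Tween 80 and Alamar Blue added and incubated 24 h at 37 °C. Blue read as no growth, pink as growth. MIC is the lowest concentration preventing the blue-to-pink change. Isoniazid and rifampin served as positive controls.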

The nature of series [2]: Cytotoxicity against mouse RAW264.7 cells assessed as inhibition of cell growth at 50 ug/mL after 72 hrs by MTT assay. Type of series: cell-based. Conditions: read-out: GI. The method in brief:
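RAW 264.7 mouse macrophage line treated at 50 µg/mL for 72 h. Viability was scored by cellular reduction of MTT to a formazan product in a non-radioactive cell proliferation assay.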

The next series has as its system RAW264.7. Put plainly: Cytotoxicity against mouse RAW264.7 cells assessed as inhibition of cell growth after 72 hrs by MTT assay. Particulars: RAW264.7, 72 h. Type of series: cell-based. In short, it runs like this: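 Mouse macrophage RAW 264.7 cells exposed to compound for 72 h. Viability was read as cellular conversion of MTT to formazan using a non-radioactive cell proliferation kit, and IC50 was taken from this.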

A short description of series [3]: Selectivity index, ratio of IC50 for mouse RAW264.7 cells to MIC for Mycobacterium tuberculosis H37Rv ATCC 27294. Format: toxicity. Conditions: read-out: Selectivity Index.
In series [4] the test system is Mycobacterium tuberculosis. Put plainly: Antimycobacterial activity against Mycobacterium tuberculosis H37Rv ATCC 27294 assessed as inhibition of cell growth at 6.25 ug/mL after 7 days by MABA method. Format: functional. Conditions: H37Rv ATCC 27294, 168 h, read-out: GI.
The subject of series [5] is Mycobacterium tuberculosis. Put plainly: Antimycobacterial activity against Mycobacterium tuberculosis H37Rv ATCC 27294 assessed as inhibition of cell growth at 3.125 ug/mL after 7 days by MABA method. Type of series: functional. Conditions: H37Rv ATCC 27294, 168 h, read-out: GI.

As for `Cc1ccc(S(=O)(=O)N2CCN(c3noc4cccc(Cl)c34)CC2)cc1`, the MIC in series [1] was 6.25 µg/mL (≈ 15.9 µM). In addition, the inhibition at 72 h, 50 ug/mL in series [2] worked out at 21.6%. In addition, the IC50 in the series on RAW264.7 was 116 µg/mL (≈ 295 µM). The selectivity ratio in series [3] worked out at 18.5. In addition, the inhibition of growth at 6.25 µg/mL in series [4] worked out at 99%.
Regarding `O=S(=O)(c1ccccc1)N1CCN(c2noc3ccccc23)CC1`, the MIC in series [1] came out at 3.12 µg/mL (≈ 9.09 µM). For the same molecule, the inhibition at 72 h, 50 ug/mL in series [2] was found to be 5.82%. In addition, the IC50 in the series on RAW264.7 is 430 µg/mL (≈ 1250 µM). Besides, the selectivity ratio in series [3] turned out to be 137. For the same molecule, the inhibition of growth at 3.125 µg/mL in series [5] was 99%.
In series [1], `O=[N+]([O-])c1ccc(S(=O)(=O)N2CCN(c3noc4cc(Cl)ccc34)CC2)cc1` gave an MIC of 25 µg/mL (≈ 59.1 µM).
The same measure, in the same setting: next, `Cc1ccc(S(=O)(=O)N2CCN(c3noc4c(Cl)cccc34)CC2)cc1`: above 50 µg/mL.
On the same count and under the same terms, next, `CS(=O)(=O)N1CCN(c2noc3cccc(Cl)c23)CC1`: above 50 µg/mL; `Cc1ccc(S(=O)(=O)N2CCN(c3noc4cc(Cl)ccc34)CC2)cc1`: above 50 µg/mL; `O=S(=O)(c1ccccc1)N1CCN(c2noc3cccc(Cl)c23)CC1`: 25 µg/mL (≈ 66.2 µM).
Same read-out and setting: the result for `CO[C@H]1/C=C/O[C@@]2(C)Oc3c(C)c(O)c4c(O)c(c(/C=N/N5CCN(C)CC5)c(O)c4c3C2=O)NC(=O)/C(C)=C\C=C\[C@H](C)[C@H](O)[C@@H](C)[C@@H](O)[C@@H](C)[C@H](OC(C)=O)[C@@H]1C` [RIFAMPIN] reads 1 µg/mL (≈ 1.22 µM); that for `Cc1ccc(S(=O)(=O)N2CCN(c3noc4ccccc34)CC2)cc1`, 50 µg/mL (≈ 140 µM).
`O=S(=O)(c1ccccc1)N1CCN(c2noc3c(Cl)cccc23)CC1` gave an MIC in series [1] of 25 µg/mL (≈ 66.2 µM).
Still for that read-out and setting: next, `Clc1cccc2onc(N3CCNCC3)c12`: 25 µg/mL (≈ 105 µM).
`O=S(=O)(c1ccc(OC(F)(F)F)cc1)N1CCN(c2noc3cc(Cl)ccc23)CC1` came in with an MIC in series [1] of 12.5 µg/mL (≈ 27.1 µM). In addition, in series [2], the inhibition at 72 h, 50 ug/mL worked out at 18.1%. For the same molecule, the IC50 in the series on RAW264.7 is 138 µg/mL (≈ 299 µM). Also, the selectivity ratio in series [3] amounted to 11.
Consider `NNC(=O)c1ccncc1` [ISONIAZID], for which the MIC in series [1] came out at 0.36 µg/mL (≈ 2.63 µM).
Consider `O=S(=O)(c1ccc(Br)cc1)N1CCN(c2noc3c(Cl)cccc23)CC1`, for which the lowest concentration to inhibit growth in series [1] (MIC) was 25 µg/mL (≈ 54.7 µM).
The same measure, in the same setting: the result for `O=S(=O)(c1ccc(OC(F)(F)F)cc1)N1CCN(c2noc3c(Cl)cccc23)CC1` reads above 50 µg/mL; that for `O=S(=O)(c1ccc(Br)cc1)N1CCN(c2noc3ccccc23)CC1`, 50 µg/mL (≈ 118 µM); that for `O=S(=O)(c1ccc(Br)cc1)N1CCN(c2noc3cc(Cl)ccc23)CC1`, above 50 µg/mL.
On to `O=[N+]([O-])c1ccc(S(=O)(=O)N2CCN(c3noc4c(Cl)cccc34)CC2)cc1`, for which, in series [1], inhibition of growth (MIC) required 50 µg/mL (≈ 118 µM).
`Clc1ccc2c(N3CCNCC3)noc2c1` showed an MIC in series [1] of 12.5 µg/mL (≈ 52.6 µM). In series [2], the inhibition at 72 h, 50 ug/mL is 24.1%. Besides, the IC50 in the series with RAW264.7 was 104 µg/mL (≈ 436 µM). In series [3], the selectivity ratio is 8.29.
Take `Clc1cccc2c(N3CCNCC3)noc12`: the MIC in series [1] amounted to 25 µg/mL (≈ 105 µM).
Still for that read-out and setting: next, `CS(=O)(=O)N1CCN(c2noc3cc(Cl)ccc23)CC1`: above 50 µg/mL.
Turning to `O=S(=O)(c1ccc(Br)cc1)N1CCN(c2noc3cccc(Cl)c23)CC1`, the lowest concentration to inhibit growth in series [1] (MIC) was 50 µg/mL (≈ 109 µM).
`O=S(=O)(c1ccc(OC(F)(F)F)cc1)N1CCN(c2noc3cccc(Cl)c23)CC1`: 12.5 µg/mL (≈ 27.1 µM) was the least that counted as inhibitory in series [1] (MIC). The inhibition at 72 h, 50 ug/mL in series [2] was determined as 42.2%. The IC50 in the series on RAW264.7 amounted to 59.3 µg/mL (≈ 128 µM). Further, the selectivity ratio in series [3] was 4.74.
On to `O=S(=O)(c1ccc(OC(F)(F)F)cc1)N1CCN(c2noc3ccccc23)CC1`, for which the MIC in series [1] was above 50 µg/mL.
Consider `CS(=O)(=O)N1CCN(c2noc3ccccc23)CC1`, for which the MIC in series [1] is 12.5 µg/mL (≈ 44.4 µM). Also, in series [2], the inhibition at 72 h, 50 ug/mL was determined as 28.4%. For the same molecule, in the series on RAW264.7, the IC50 was determined as 88 µg/mL (≈ 313 µM). Further, the selectivity ratio in series [3] came to 7.03.
With `O=[N+]([O-])c1ccc(S(=O)(=O)N2CCN(c3noc4ccccc34)CC2)cc1`, the MIC in series [1] was above 50 µg/mL.
Same read-out and setting: next, `O=[N+]([O-])c1ccc(S(=O)(=O)N2CCN(c3noc4cccc(Cl)c34)CC2)cc1`: 50 µg/mL (≈ 118 µM).
The molecule `CS(=O)(=O)N1CCN(c2noc3c(Cl)cccc23)CC1` gave an MIC in series [1] of 25 µg/mL (≈ 79.2 µM).
On the same count and under the same terms, next, `O=S(=O)(c1ccccc1)N1CCN(c2noc3cc(Cl)ccc23)CC1`: 25 µg/mL (≈ 66.2 µM).
On to `c1ccc2c(N3CCNCC3)noc2c1`, for which 6.25 µg/mL (≈ 30.8 µM) was the least that counted as inhibitory in series [1] (MIC). Besides, the inhibition at 72 h, 50 ug/mL in series [2] stood at 36.8%. Further, the IC50 with RAW264.7 stood at 67.9 µg/mL (≈ 334 µM). The selectivity ratio in series [3] was 10.8.

Values taken from ChEMBL document CHEMBL3352557, “Design, synthesis and antimycobacterial activity of various 3-(4-(substitutedsulfonyl)piperazin-1-yl)benzo[d]isoxazole derivatives” (Eur J Med Chem, 2014).
